Test results taken from ChEMBL document CHEMBL5303300, “EUbOPEN Chemogenomics Library - Multiplex” (2023).
Where “and” joins values, the source holds several entries; their conditions need not be identical. Equal entries are not always repeated.

Test system: Fibroblast
Assay: Multiplex assay against human fibroblast
Type: toxicity, cell-based
Settings: number of replicates 2
Summary of the method: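 Four dyes were applied at seeding to live cells: Hoechst33342, BioTracker Green Microtubule Cytoskeleton Dye, MitoTracker Red and Annexin V Alexa Fluor 680. Imaging after compound addition used a CQ1 microscope at 37°C and 5% CO2. CellPathfinder machine-learning gating then sorted cells into Hoechst high-intensity objects or normal cells, normal cells into healthy, pyknosed or fragmented nuclei, and pyknosed cells into mitotic or apoptotic, with tubulin, mitochondrial-mass and membrane-permeability phenotypes given as per cents of healthy-nucleus cells.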

[1] = 12 h, 1 µM, compound concentration 1 uM
[2] = 12 h, 10 µM, compound concentration 10 uM
[3] = 24 h, 1 µM, compound concentration 1 uM
[4] = 24 h, 10 µM, compound concentration 10 uM
[5] = 48 h, 1 µM, compound concentration 1 uM
[6] = 48 h, 10 µM, compound concentration 10 uM

## CS(=O)(=O)c1ccc(C(=O)Nc2cccc(COc3cc(F)c(Br)cc3CN3CC[C@H](O)C3)c2)c(Cl)c1.O=CO
[1]
  Population Apoptotic (%): 46% and 35%
  Population Healthy Nuclei (%): 48% and 72%
  Population Mitotic Cells (%): 53% and 64%
  Population Pyknosed Nuclei (%): 41% and 16%
  Total Cell Count: 114 and 171
[2]
  Population Apoptotic (%): 51% and 40%
  Population Healthy Nuclei (%): 48% and 51%
  Population Mitotic Cells (%): 48% and 59%
  Population Pyknosed Nuclei (%): 33% and 23%
  Total Cell Count: 211 and 262
[3]
  Population Apoptotic (%): 55% and 57%
  Population Healthy Nuclei (%): 50%
  Population Mitotic Cells (%): 42%
  Population Pyknosed Nuclei (%): 39% and 18%
  Total Cell Count: 120 and 190
[4]
  Population Apoptotic (%): 77% and 74%
  Population Healthy Nuclei (%): 53% and 58%
  Population Mitotic Cells (%): 22%
  Population Pyknosed Nuclei (%): 26% and 19%
  Total Cell Count: 217 and 251
[5]
  Population Apoptotic (%): 75% and 82%
  Population Healthy Nuclei (%): 62%
  Population Mitotic Cells (%): 24%
  Population Pyknosed Nuclei (%): 23% and 11%
  Total Cell Count: 123 and 198
[6]
  Population Apoptotic (%): 92% and 82%
  Population Healthy Nuclei (%): 62% and 60%
  Population Mitotic Cells (%): 7%
  Population Pyknosed Nuclei (%): 15% and 14%
  Total Cell Count: 245 and 274

## Cc1ccc2c(N)c(C(=O)NC3CCc4cc(N5CC6CCC(C5)N6)ccc4C3)sc2n1.O=CO (stereo not drawn)
[1]
  Population Apoptotic (%): 50% and 54%
  Population Fragmented Nuclei (%): 16%
  Population Healthy Nuclei (%): 73% and 68%
  Population Hoechst High Intensity Objects (%): 0% and 1%
  Population Membrane Permeable-Phenotype (%): 2%
  Population Mitochondria Different-Phenotype (%): 1% and 2%
  Population Mitotic Cells (%): 50% and 45%
  Population Normal (%): 99% and 98%
  Population Pyknosed Nuclei (%): 10% and 15%
  Population Tubulin-Different-Phenotype (%): 17% and 14%
  Total Cell Count: 232 and 283
[2]
  Population Apoptotic (%): 38% and 26%
  Population Fragmented Nuclei (%): 16% and 24%
  Population Healthy Nuclei (%): 53% and 55%
  Population Hoechst High Intensity Objects (%): 3% and 5%
  Population Membrane Permeable-Phenotype (%): 4% and 2%
  Population Mitochondria Different-Phenotype (%): 3% and 1%
  Population Mitotic Cells (%): 61% and 73%
  Population Normal (%): 96% and 94%
  Population Pyknosed Nuclei (%): 29% and 20%
  Population Tubulin-Different-Phenotype (%): 23% and 22%
  Total Cell Count: 238 and 259
[3]
  Population Apoptotic (%): 46% and 52%
  Population Fragmented Nuclei (%): 14%
  Population Healthy Nuclei (%): 75% and 71%
  Population Hoechst High Intensity Objects (%): 0%
  Population Membrane Permeable-Phenotype (%): 2% and 1%
  Population Mitochondria Different-Phenotype (%): 3% and 2%
  Population Mitotic Cells (%): 53% and 47%
  Population Normal (%): 100% and 99%
  Population Pyknosed Nuclei (%): 10% and 14%
  Population Tubulin-Different-Phenotype (%): 15% and 14%
  Total Cell Count: 259 and 302
[4]
  Population Apoptotic (%): 48% and 45%
  Population Fragmented Nuclei (%): 18% and 23%
  Population Healthy Nuclei (%): 42% and 48%
  Population Hoechst High Intensity Objects (%): 7% and 6%
  Population Membrane Permeable-Phenotype (%): 2% and 1%
  Population Mitochondria Different-Phenotype (%): 13% and 8%
  Population Mitotic Cells (%): 51% and 54%
  Population Normal (%): 92% and 93%
  Population Pyknosed Nuclei (%): 39% and 28%
  Population Tubulin-Different-Phenotype (%): 23% and 15%
  Total Cell Count: 228 and 250
[5]
  Population Apoptotic (%): 56% and 60%
  Population Fragmented Nuclei (%): 27% and 18%
  Population Healthy Nuclei (%): 67% and 71%
  Population Hoechst High Intensity Objects (%): 0%
  Population Membrane Permeable-Phenotype (%): 1%
  Population Mitochondria Different-Phenotype (%): 1% and 3%
  Population Mitotic Cells (%): 43% and 40%
  Population Normal (%): 99%
  Population Pyknosed Nuclei (%): 5% and 10%
  Population Tubulin-Different-Phenotype (%): 18% and 17%
  Total Cell Count: 294 and 298
[6]
  Population Apoptotic (%): 67% and 55%
  Population Fragmented Nuclei (%): 20% and 22%
  Population Healthy Nuclei (%): 29% and 36%
  Population Hoechst High Intensity Objects (%): 11% and 10%
  Population Membrane Permeable-Phenotype (%): 7% and 2%
  Population Mitochondria Different-Phenotype (%): 21% and 16%
  Population Mitotic Cells (%): 32% and 44%
  Population Normal (%): 88% and 89%
  Population Pyknosed Nuclei (%): 49% and 40%
  Population Tubulin-Different-Phenotype (%): 25% and 15%
  Total Cell Count: 194 and 215

## CS(=O)(=O)c1ccc(C(=O)Nc2ccc(F)c(COc3ccc(Br)cc3CNCCO)c2)c(Cl)c1.O=CO
[1]
  Population Apoptotic (%): 41% and 39%
  Population Healthy Nuclei (%): 69% and 66%
  Population Mitotic Cells (%): 58% and 60%
  Total Cell Count: 178 and 232
[2]
  Population Apoptotic (%): 50% and 51%
  Population Healthy Nuclei (%): 49%
  Population Mitotic Cells (%): 50% and 48%
  Population Pyknosed Nuclei (%): 35% and 30%
  Total Cell Count: 220 and 252
[3]
  Population Apoptotic (%): 63% and 46%
  Population Healthy Nuclei (%): 68% and 56%
  Population Mitotic Cells (%): 36% and 53%
  Total Cell Count: 202 and 243
[4]
  Population Apoptotic (%): 68% and 73%
  Population Healthy Nuclei (%): 54% and 56%
  Population Mitotic Cells (%): 31% and 26%
  Population Pyknosed Nuclei (%): 27% and 22%
  Total Cell Count: 219 and 283
[5]
  Population Apoptotic (%): 54% and 68%
  Population Healthy Nuclei (%): 71% and 72%
  Population Mitotic Cells (%): 45% and 31%
  Total Cell Count: 202 and 207
[6]
  Population Apoptotic (%): 88% and 77%
  Population Healthy Nuclei (%): 63% and 61%
  Population Mitotic Cells (%): 11% and 22%
  Population Pyknosed Nuclei (%): 22%
  Total Cell Count: 200 and 244
